One block for each compound: values may come before it.
Key:
[1] = target: T1, Metabotropic glutamate receptor 2 (Rattus norvegicus, UniProt P31421); assay: Binding affinity towards metabotropic glutamate receptor 2 of rat expressed in CHO cells was determined by using [3H]MGS-0008; format: cell-based
[2] = target: T2, Metabotropic glutamate receptor 3 (Rattus norvegicus, UniProt P31422); assay: Binding affinity towards metabotropic glutamate receptor 3 of rat expressed in CHO cells was determined by using [3H]MGS-0008; format: cell-based
T2 sequence (P31422 whole entry): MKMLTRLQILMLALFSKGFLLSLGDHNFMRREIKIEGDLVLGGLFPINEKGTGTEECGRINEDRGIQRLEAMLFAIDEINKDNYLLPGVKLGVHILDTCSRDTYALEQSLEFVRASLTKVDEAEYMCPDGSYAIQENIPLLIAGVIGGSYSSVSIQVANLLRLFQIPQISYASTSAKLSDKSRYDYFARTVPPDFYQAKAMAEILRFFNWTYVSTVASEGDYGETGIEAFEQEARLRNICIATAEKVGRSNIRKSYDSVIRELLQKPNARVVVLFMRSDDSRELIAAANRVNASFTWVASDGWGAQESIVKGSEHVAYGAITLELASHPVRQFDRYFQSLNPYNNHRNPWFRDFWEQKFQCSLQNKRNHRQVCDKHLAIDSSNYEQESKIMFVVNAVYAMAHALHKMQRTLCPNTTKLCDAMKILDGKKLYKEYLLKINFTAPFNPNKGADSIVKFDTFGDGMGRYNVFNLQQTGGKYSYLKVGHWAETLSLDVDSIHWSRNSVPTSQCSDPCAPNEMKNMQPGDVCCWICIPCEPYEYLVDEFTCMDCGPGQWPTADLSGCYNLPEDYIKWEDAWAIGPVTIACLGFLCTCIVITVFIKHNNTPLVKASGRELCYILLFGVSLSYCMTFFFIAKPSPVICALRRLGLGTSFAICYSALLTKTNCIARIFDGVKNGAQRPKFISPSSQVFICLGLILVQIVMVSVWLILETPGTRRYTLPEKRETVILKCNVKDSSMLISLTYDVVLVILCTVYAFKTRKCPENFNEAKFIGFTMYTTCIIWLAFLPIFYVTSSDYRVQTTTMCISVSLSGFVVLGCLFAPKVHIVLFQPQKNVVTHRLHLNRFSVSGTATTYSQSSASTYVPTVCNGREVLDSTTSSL

[3] = Half-life in rat upon oral dose of 30 mg/kg; format: ADME, organism-based; design: dose 30 mg/kg, route oral; conditions: in vivo
Procedure, shortened: (§1)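 Fasted rats were dosed orally at 3, 10 or 30 mg/kg. Plasma concentration-time profiles were measured by LC/ESI-MS/MS. Cmax, Tmax, elimination half-life and AUCinf were derived per dose group and reported as mean ± deviation.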

[4] = target: T1, Metabotropic glutamate receptor 2; assay: Concentration required to inhibit metabotropic glutamate receptor 2 activity of rat expressed in CHO cells; format: cell-based
[5] = Concentration of compound in brain of rat after 1 hr of oral dose 10 mg/kg; format: ADME, organism-based; design: dose 10 mg/kg, route oral
Procedure, shortened: (§2)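 Rats given a single peroral dose of 10 mg/kg. Plasma and cerebrum were sampled at 1, 3, 6 and 24 h. Concentrations were measured by LC/ESI-MS/MS using an internal standard. Detection limits were 1 ng/mL in plasma and 1.5 ng/g in brain. Tmax, Cmax, terminal half-life (lambda z) and predicted AUCinf were derived from the mean time-course levels.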

[6] = Concentration of compound in brain of rat after 3h of oral dose 10 mg/kg; format: ADME, organism-based; design: dose 10 mg/kg, route oral; procedure, shortened: as §2
[7] = Concentration of compound in brain of rat after 6 hr of oral dose 10 mg/kg; format: ADME, organism-based; design: dose 10 mg/kg, route oral; procedure, shortened: as §2
[8] = Peak plasma concentration in rats upon oral dose of 3 mg/kg; format: ADME, organism-based; design: dose 3 mg/kg, route oral; conditions: rat; procedure, shortened: as §1
[9] = Peak plasma concentration in rats upon oral dose of 10 mg/kg; format: ADME, organism-based; design: dose 10 mg/kg, route oral; conditions: rat; procedure, shortened: as §1
[10] = Peak plasma concentration in rats upon oral dose of 30 mg/kg; format: ADME, organism-based; design: dose 30 mg/kg, route oral; conditions: rat; procedure, shortened: as §1
[11] = Peak plasma concentration in rat brain upon oral dose of 10 mg/kg; format: ADME, organism-based; design: dose 10 mg/kg, route oral; procedure, shortened: as §2
[12] = Peak plasma concentration in rat plasma upon oral dose of 10 mg/kg; format: ADME, organism-based; design: dose 10 mg/kg, route oral; procedure, shortened: as §2
[13] = Half-life in rat brain upon oral dose of 10 mg/kg; format: ADME, organism-based; design: dose 10 mg/kg, route oral; procedure, shortened: as §2
[14] = Half-life in rat plasma upon oral dose of 10 mg/kg; format: ADME, organism-based; design: dose 10 mg/kg, route oral; procedure, shortened: as §2
[15] = Concentration of compound in brain of rat after 24 hr of oral dose 10 mg/kg; format: ADME, organism-based; design: dose 10 mg/kg, route oral; procedure, shortened: as §2
[16] = Concentration of compound in plasma of rat after 1 hr of oral dose 10 mg/kg; format: ADME, organism-based; design: dose 10 mg/kg, route oral; procedure, shortened: as §2
[17] = Concentration of compound in plasma of rat after 3h of oral dose 10 mg/kg; format: ADME, organism-based; design: dose 10 mg/kg, route oral; procedure, shortened: as §2
[18] = Concentration of compound in plasma of rat after 6 hr of oral dose 10 mg/kg; format: ADME, organism-based; design: dose 10 mg/kg, route oral; procedure, shortened: as §2
[19] = Concentration of compound in plasma of rat after 24 hr of oral dose 10 mg/kg; format: ADME, organism-based; design: dose 10 mg/kg, route oral; procedure, shortened: as §2
[20] = Maximum time required to achieve peak plasma concentration upon oral dose of 3 mg/kg to rats; format: ADME, organism-based; design: dose 3 mg/kg, route oral; conditions: rat; procedure, shortened: as §1
[21] = Maximum time required to achieve peak plasma concentration upon oral dose of 10 mg/kg to rats; format: ADME, organism-based; design: dose 10 mg/kg, route oral; conditions: rat; procedure, shortened: as §1
[22] = Maximum time required to achieve peak plasma concentration upon oral dose of 30 mg/kg to rats; format: ADME, organism-based; design: dose 30 mg/kg, route oral; conditions: rat; procedure, shortened: as §1
[23] = Maximum time required to achieve peak plasma concentration in rat brain upon oral dose of 10 mg/kg; format: ADME, organism-based; design: dose 10 mg/kg, route oral; procedure, shortened: as §2
[24] = Maximum time required to achieve peak plasma concentration in rat plasma upon oral dose of 10 mg/kg; format: ADME, organism-based; design: dose 10 mg/kg, route oral; procedure, shortened: as §2
[25] = Half-life in rat upon oral dose of 3 mg/kg; format: ADME, organism-based; design: dose 3 mg/kg, route oral; conditions: in vivo; procedure, shortened: as §1
[26] = Half-life in rat upon oral dose of 10 mg/kg; format: ADME, organism-based; design: dose 10 mg/kg, route oral; conditions: in vivo; procedure, shortened: as §1
[27] = target: T1, Metabotropic glutamate receptor 2; assay: Effective concentration for agonistic activity towards metabotropic glutamate receptor 2 of rat expressed in CHO cells; format: functional, cell-based
[28] = target: T3, Metabotropic glutamate receptor 1 (Rattus norvegicus, UniProt P23385); assay: Effective concentration for agonistic activity towards metabotropic glutamate receptor 1 of rat expressed in CHO cells; format: functional, cell-based
T3 sequence (P23385 whole entry): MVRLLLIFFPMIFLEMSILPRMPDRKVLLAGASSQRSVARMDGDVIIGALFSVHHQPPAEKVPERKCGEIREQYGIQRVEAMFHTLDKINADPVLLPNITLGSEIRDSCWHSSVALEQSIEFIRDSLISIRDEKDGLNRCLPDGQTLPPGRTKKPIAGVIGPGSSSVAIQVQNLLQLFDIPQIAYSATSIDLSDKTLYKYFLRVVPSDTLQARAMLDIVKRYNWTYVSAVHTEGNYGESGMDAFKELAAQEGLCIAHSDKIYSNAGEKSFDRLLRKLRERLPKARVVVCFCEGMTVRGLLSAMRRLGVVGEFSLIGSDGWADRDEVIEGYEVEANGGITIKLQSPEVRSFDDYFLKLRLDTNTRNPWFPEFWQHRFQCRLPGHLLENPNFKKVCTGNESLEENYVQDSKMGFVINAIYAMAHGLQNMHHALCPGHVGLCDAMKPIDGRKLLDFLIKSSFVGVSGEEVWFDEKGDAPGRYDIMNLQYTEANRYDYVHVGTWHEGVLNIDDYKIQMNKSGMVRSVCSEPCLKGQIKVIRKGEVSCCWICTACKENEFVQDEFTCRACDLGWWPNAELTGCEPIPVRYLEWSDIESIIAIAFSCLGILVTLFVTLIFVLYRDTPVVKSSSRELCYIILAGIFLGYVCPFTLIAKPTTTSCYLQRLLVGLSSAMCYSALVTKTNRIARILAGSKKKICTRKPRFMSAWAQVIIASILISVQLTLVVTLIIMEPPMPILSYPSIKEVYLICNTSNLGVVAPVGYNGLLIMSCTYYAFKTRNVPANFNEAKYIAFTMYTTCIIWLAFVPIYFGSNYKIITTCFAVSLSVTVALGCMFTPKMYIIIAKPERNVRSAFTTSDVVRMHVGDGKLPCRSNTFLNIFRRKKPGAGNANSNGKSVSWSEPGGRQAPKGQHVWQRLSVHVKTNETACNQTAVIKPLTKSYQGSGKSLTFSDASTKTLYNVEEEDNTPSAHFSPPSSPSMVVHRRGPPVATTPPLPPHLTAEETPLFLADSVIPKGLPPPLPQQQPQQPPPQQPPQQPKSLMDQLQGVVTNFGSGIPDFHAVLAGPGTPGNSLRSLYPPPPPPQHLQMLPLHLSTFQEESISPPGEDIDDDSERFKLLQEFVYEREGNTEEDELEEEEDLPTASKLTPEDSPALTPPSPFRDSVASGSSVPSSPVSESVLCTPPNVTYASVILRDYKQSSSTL

[29] = target: T2, Metabotropic glutamate receptor 3; assay: Effective concentration for agonistic activity towards metabotropic glutamate receptor 3 of rat expressed in CHO cells; format: functional, cell-based
[30] = target: T4, Metabotropic glutamate receptor 5 (Rattus norvegicus, UniProt P31424); assay: Effective concentration for agonistic activity towards metabotropic glutamate receptor 5 of rat expressed in CHO cells; format: functional, cell-based
T4 sequence (P31424 whole entry): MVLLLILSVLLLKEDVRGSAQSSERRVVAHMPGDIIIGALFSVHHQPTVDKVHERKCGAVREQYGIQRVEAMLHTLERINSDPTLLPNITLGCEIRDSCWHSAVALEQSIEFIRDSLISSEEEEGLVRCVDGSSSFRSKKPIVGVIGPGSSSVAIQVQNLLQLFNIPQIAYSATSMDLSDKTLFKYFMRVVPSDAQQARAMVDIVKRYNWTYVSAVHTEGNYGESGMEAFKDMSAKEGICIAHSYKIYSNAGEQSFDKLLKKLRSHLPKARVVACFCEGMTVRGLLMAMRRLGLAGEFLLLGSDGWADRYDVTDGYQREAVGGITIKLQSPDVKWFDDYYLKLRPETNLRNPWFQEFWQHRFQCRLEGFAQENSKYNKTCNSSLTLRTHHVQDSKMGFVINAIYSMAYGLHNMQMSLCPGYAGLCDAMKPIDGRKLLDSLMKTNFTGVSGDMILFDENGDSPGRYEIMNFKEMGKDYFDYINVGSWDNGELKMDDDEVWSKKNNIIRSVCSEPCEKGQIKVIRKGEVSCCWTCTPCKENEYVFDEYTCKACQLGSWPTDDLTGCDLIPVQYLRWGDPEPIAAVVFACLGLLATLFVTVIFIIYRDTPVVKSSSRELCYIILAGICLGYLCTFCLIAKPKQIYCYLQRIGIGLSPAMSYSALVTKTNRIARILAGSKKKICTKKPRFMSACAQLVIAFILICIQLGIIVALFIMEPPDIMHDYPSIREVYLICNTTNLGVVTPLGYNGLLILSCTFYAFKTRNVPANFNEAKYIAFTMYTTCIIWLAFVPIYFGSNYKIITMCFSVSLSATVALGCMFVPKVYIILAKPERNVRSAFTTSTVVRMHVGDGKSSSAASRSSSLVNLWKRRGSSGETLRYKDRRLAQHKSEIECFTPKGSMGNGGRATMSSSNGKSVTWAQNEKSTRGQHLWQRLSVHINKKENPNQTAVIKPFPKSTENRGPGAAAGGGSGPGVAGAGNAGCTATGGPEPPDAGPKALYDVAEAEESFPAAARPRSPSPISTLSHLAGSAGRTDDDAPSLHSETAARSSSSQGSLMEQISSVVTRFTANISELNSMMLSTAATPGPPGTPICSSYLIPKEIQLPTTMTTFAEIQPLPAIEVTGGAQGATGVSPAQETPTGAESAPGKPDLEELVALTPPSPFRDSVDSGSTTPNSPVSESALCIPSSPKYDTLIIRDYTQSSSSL

[31] = target: T5, Metabotropic glutamate receptor 6 (Rattus norvegicus, UniProt P35349); assay: Effective concentration for agonistic activity towards metabotropic glutamate receptor 6 of rat expressed in CHO cells; format: functional, cell-based
T5 sequence (P35349 whole entry): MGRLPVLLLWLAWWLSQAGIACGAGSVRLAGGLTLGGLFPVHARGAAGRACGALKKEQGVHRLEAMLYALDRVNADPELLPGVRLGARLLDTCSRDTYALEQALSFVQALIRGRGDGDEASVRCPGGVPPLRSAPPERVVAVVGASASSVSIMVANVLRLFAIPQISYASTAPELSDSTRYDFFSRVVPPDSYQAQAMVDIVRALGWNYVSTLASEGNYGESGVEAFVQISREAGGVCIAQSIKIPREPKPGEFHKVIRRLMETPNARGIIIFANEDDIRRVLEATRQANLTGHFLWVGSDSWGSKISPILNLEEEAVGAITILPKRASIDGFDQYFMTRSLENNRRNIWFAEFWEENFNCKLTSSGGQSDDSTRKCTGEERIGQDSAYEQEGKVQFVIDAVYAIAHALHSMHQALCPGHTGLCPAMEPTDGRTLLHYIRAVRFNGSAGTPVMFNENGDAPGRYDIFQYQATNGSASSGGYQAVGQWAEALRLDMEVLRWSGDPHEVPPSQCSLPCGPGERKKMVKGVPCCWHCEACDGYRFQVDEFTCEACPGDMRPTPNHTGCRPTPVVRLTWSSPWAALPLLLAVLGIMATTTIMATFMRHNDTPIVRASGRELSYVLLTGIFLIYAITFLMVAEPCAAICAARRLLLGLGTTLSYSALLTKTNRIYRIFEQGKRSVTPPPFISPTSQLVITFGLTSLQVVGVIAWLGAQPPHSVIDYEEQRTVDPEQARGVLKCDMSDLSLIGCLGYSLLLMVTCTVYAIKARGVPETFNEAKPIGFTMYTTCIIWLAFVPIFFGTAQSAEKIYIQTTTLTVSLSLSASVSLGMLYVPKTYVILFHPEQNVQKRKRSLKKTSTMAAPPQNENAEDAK

[32] = target: T3, Metabotropic glutamate receptor 1; assay: Concentration required to inhibit metabotropic glutamate receptor 1 activity of rat expressed in CHO cells; format: cell-based
[33] = target: T2, Metabotropic glutamate receptor 3; assay: Concentration required to inhibit metabotropic glutamate receptor 3 activity of rat expressed in CHO cells; format: cell-based
[34] = target: Metabotropic glutamate receptor 4 (Rattus norvegicus, UniProt P31423); assay: Concentration required to inhibit metabotropic glutamate receptor 4 activity of rat expressed in CHO cells; format: cell-based
[35] = target: T4, Metabotropic glutamate receptor 5; assay: Concentration required to inhibit metabotropic glutamate receptor 5 activity of rat expressed in CHO cells; format: cell-based
[36] = target: T5, Metabotropic glutamate receptor 6; assay: Concentration required to inhibit metabotropic glutamate receptor 6 activity of rat expressed in CHO cells; format: cell-based
[37] = target: Metabotropic glutamate receptor 7 (Rattus norvegicus, UniProt P35400); assay: Binding affinity towards metabotropic glutamate receptor 7 of rat expressed in CHO cells was determined by using [3H]LY341495

T1 sequence (P31421 whole entry): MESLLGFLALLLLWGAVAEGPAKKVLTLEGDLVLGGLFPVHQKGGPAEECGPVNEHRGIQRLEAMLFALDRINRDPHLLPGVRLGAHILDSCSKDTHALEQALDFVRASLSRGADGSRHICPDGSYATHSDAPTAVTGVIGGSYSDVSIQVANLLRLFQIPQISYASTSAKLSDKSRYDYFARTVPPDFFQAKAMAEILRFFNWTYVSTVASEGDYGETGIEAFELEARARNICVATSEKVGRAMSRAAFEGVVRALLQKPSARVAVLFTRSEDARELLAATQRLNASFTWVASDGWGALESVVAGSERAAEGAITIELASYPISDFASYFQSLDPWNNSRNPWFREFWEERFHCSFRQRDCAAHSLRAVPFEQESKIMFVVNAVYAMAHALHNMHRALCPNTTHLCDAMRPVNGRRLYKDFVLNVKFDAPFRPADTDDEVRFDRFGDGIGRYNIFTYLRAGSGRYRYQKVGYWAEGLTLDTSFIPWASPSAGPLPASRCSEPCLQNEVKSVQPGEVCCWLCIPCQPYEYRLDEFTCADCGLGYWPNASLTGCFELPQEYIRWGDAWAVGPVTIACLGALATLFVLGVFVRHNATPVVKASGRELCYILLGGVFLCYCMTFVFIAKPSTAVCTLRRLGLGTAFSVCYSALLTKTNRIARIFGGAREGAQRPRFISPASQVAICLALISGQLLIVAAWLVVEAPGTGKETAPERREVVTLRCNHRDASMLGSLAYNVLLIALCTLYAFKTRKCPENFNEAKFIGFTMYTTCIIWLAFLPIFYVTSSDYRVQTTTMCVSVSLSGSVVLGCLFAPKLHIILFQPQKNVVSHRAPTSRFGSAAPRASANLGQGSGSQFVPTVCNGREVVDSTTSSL

- Ki [1]: 3.05 nM
Structure (SMILES): CCC[C@H](O[C@@H]1C[C@@H]2[C@H]([C@]1(N)C(=O)O)[C@@]2(F)C(=O)O)c1ccc(Cl)c(Cl)c1

- Ki [1]: 5.81 nM
Structure (SMILES): C[C@H](O[C@@H]1C[C@@H]2[C@H]([C@]1(N)C(=O)O)[C@@]2(F)C(=O)O)c1ccc(Cl)c(Cl)c1

- Ki [1]: 39.2 nM
- Ki [2]: 88.1 nM
Structure (SMILES): CO[C@@H]1C[C@@H]2[C@H]([C@]1(N)C(=O)O)[C@@]2(F)C(=O)O

- Ki [1]: 9.34 nM
Structure (SMILES): N[C@]1(C(=O)O)[C@H]2[C@@H](C[C@H]1OCc1cccc(-c3ccccc3)c1)[C@]2(F)C(=O)O

- Ki [1]: 1.61 nM
Structure (SMILES): CC[C@@H](O[C@@H]1C[C@@H]2[C@H]([C@]1(N)C(=O)O)[C@@]2(F)C(=O)O)c1ccc(Cl)c(Cl)c1

- half-life [3]: 2.93 h
- IC50 [4]: 22.7 nM
- concentration at 1 h [5]: 1.42 ng/mL
- concentration at 3 h [6]: 3.64 ng/mL
- concentration at 6 h [7]: 8.72 ng/mL
- Cmax [8]: 65.9 ng/mL
- Cmax [9]: 374 ng/mL
- Cmax [10]: 965 ng/mL
- Cmax [11]: 8.72 ng/mL
- Cmax [12]: 252 ng/mL
- half-life [13]: 7.1 h
- half-life [14]: 2.9 h
- concentration at 24 h [15]: 0.25 ng/mL
- concentration at 1 h [16]: 121 ng/mL
- concentration at 3 h [17]: 252 ng/mL
- concentration at 6 h [18]: 210 ng/mL
- concentration at 24 h [19]: 2.2 ng/mL
- Ki [2]: 5.43 nM
- Tmax [20]: 4 h
- Tmax [21]: 2.7 h
- Tmax [22]: 2.7 h
- Tmax [23]: 6 h
- Tmax [24]: 3 h
- half-life [25]: 3.66 h
- half-life [26]: 2.74 h
Structure (SMILES): N[C@]1(C(=O)O)[C@H]2[C@@H](C[C@H]1OCc1ccc3ccccc3c1)[C@]2(F)C(=O)O

- Ki [1]: 3.12 nM
Structure (SMILES): CC[C@H](O[C@@H]1C[C@@H]2[C@H]([C@]1(N)C(=O)O)[C@@]2(F)C(=O)O)c1ccc(Cl)c(Cl)c1

- Ki [1]: > 10000 nM
Structure (SMILES): N[C@]1(C(=O)O)[C@@H](OCc2ccc(Cl)c(Cl)c2)C[C@H]2[C@@H]1[C@]2(F)C(=O)O

- EC50 [27]: > 100000 nM
- Ki [1]: 32.9 nM
- Ki [2]: 67.1 nM
Structure (SMILES): N[C@@]1(C(=O)O)[C@H](O)C[C@@H]2[C@H]1[C@@]2(F)C(=O)O

- Ki [1]: 4.35 nM
Structure (SMILES): N[C@]1(C(=O)O)[C@H]2[C@@H](C[C@H]1OCc1cccc(Cl)c1Cl)[C@]2(F)C(=O)O

- IC50 [4]: 131 nM
- Ki [1]: 7.14 nM
- Ki [2]: 15.9 nM
Structure (SMILES): N[C@]1(C(=O)O)[C@H]2[C@@H](C[C@H]1OCc1ccccc1)[C@]2(F)C(=O)O

- half-life [3]: 2.77 h
- EC50 [28]: > 100000 nM
- EC50 [27]: > 100000 nM
- EC50 [29]: > 100000 nM
- EC50 [30]: > 100000 nM
- EC50 [31]: > 100000 nM
- IC50 [32]: 93300 nM
- IC50 [33]: 24 nM
- IC50 [34]: 1740 nM
- IC50 [35]: 117000 nM
- IC50 [36]: 2060 nM
- concentration at 1 h [5]: 3.88 ng/mL
- concentration at 3 h [6]: 8.02 ng/mL
- concentration at 6 h [7]: 13.2 ng/mL
- Cmax [8]: 214 ng/mL
- Cmax [9]: 932 ng/mL
- Cmax [10]: 2960 ng/mL
- Cmax [11]: 13.2 ng/mL
- Cmax [12]: 492 ng/mL
- half-life [13]: 10.9 h
- half-life [14]: 2.3 h
- concentration at 24 h [15]: 4.22 ng/mL
- concentration at 1 h [16]: 364 ng/mL
- concentration at 3 h [17]: 429 ng/mL
- concentration at 6 h [18]: 492 ng/mL
- concentration at 24 h [19]: 2.1 ng/mL
- Ki [1]: 2.38 nM
- Ki [2]: 4.46 nM
- Tmax [20]: 2 h
- Tmax [21]: 2.7 h
- Tmax [22]: 3.3 h
- Tmax [23]: 6 h
- Tmax [24]: 6 h
- half-life [25]: 2.15 h
- half-life [26]: 2.76 h
- Ki [37]: 664 nM
Structure (SMILES): N[C@]1(C(=O)O)[C@H]2[C@@H](C[C@H]1OCc1ccc(Cl)c(Cl)c1)[C@]2(F)C(=O)O

- half-life [3]: 3.62 h
- EC50 [27]: > 100000 nM
- IC50 [4]: 40.8 nM
- concentration at 1 h [5]: 3.06 ng/mL
- concentration at 3 h [6]: 3.11 ng/mL
- concentration at 6 h [7]: 2.4 ng/mL
- Cmax [8]: 82.3 ng/mL
- Cmax [9]: 297 ng/mL
- Cmax [10]: 635 ng/mL
- Cmax [11]: 3.11 ng/mL
- Cmax [12]: 213 ng/mL
- half-life [13]: 19.5 h
- half-life [14]: 2.8 h
- concentration at 24 h [15]: 1.39 ng/mL
- concentration at 1 h [16]: 213 ng/mL
- concentration at 3 h [17]: 179 ng/mL
- concentration at 6 h [18]: 41.1 ng/mL
- concentration at 24 h [19]: 0.8 ng/mL
- Ki [1]: 2.27 nM
- Ki [2]: 3 nM
- Tmax [20]: 1.3 h
- Tmax [21]: 1.7 h
- Tmax [22]: 1.2 h
- Tmax [23]: 3 h
- Tmax [24]: 1 h
- half-life [25]: 3.47 h
- half-life [26]: 1.78 h
Structure (SMILES): N[C@]1(C(=O)O)[C@H]2[C@@H](C[C@H]1OCc1ccc(F)c(F)c1)[C@]2(F)C(=O)O

- Ki [1]: 4.3 nM
Structure (SMILES): N[C@]1(C(=O)O)[C@H]2[C@@H](C[C@H]1OCc1c(Cl)cccc1Cl)[C@]2(F)C(=O)O

- Ki [1]: 3.28 nM
Structure (SMILES): N[C@]1(C(=O)O)[C@H]2[C@@H](C[C@H]1OCc1cccc(Cl)c1)[C@]2(F)C(=O)O

Source: ChEMBL document CHEMBL1138738, “Synthesis, in vitro pharmacology, structure-activity relationships, and pharmacokinetics of 3-alkoxy-2-amino-6-fluorobicyclo[3.1.0]hexane-2,6-dicarboxylic acid derivatives as potent and selective group II metabotropic glutamate receptor antagonists” (J Med Chem, 2004)
